This is one part of a sample in which hits are shown more often than they occur.
S1P4 ag: activates the human S1P4 receptor; O95977; S1P4-expressing cell line, agonist reporter assay; 0.35% of 220,000 active; activation, % at 4.98 µM; AID 1509; in the data active = activation above about 11%
Target sequence (O95977 whole entry, looked up): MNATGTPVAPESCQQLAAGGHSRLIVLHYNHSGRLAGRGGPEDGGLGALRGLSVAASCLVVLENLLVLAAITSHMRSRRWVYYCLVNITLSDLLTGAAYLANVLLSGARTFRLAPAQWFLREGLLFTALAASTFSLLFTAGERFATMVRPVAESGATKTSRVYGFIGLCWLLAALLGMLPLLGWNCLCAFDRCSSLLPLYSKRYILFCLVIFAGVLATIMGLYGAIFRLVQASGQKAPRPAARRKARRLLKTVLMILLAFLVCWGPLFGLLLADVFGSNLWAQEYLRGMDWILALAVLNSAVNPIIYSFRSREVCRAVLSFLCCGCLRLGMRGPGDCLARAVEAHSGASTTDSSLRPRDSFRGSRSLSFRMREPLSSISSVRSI
S1P4 antagonist: human S1P4 receptor antagonism; AID 1510; S1P4-expressing cells, antagonist mode, reporter read-out; 0.26% of 220,000 active; O95977; inhibition, % at 4.98 µM; in the data active = inhibition above about 29%
MDM2 E3 inh: inhibitors of human Mdm2 E3 ubiquitin ligase; Q00987; cell-based MDM2 ubiquitination luciferase reporter, 2 h; 0 = plate control, 100 = twice control, blank-subtracted; signal enhancement, % at 5 µM; 0.11% of 210,000 active; AID 1230;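 active = signal enhancement of 30% or more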;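 note: luminescence tracks abundance of the self-degrading MDM2-luciferase fusion protein; higher signal means inhibition of MDM2 E3 ligase activity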
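Material: stable MDM2–luciferase fusion reporter cells / Quantity: 2000 cells/well / Dosing: single 5 µM compound dose, 0.2% final DMSO / Buffer or medium: DMEM / Schedule: 4 h cell settling then 2 h compound exposure, 37 °C / Detection: luminescence with SteadyLite reagent, 15 min at room temperature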
Lmaj promast: inhibitors of Leishmania major promastigote growth. AID 1063. inhibition, % at 10 µM. Leishmania major promastigotes, resazurin fluorescence viability. 9% of 200,000 active; in the data active = inhibition above about 50%;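 note: promastigotes grown with compound for 44 hours at 28 °C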
S1P3 antag: blocks the human S1P3 receptor. inhibition, % at 4.98 µM. 0.27% of 170,000 active. CHO S1P3 NFAT-BLA reporter, FRET fluorescence, antagonist mode. AID 485. Q99500;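 active = inhibition above the plate cutoff, the mean inhibition of test wells on that plate plus 3 SD, cut at about 28% in these data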;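 note: cells challenged with S1P at its EC80 of 0.8 µM; blue over green emission ratio from cleaved BLA substrate after 4 h stimulation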
Large screens that a line does not name were inactive.

CCCCOc1ccc(Br)cc1CSC(=N)N	Lmaj promast 98.6
Cc1ccc(-n2c(N)c(S(=O)(=O)c3ccccc3)c3nc4ccccc4nc32)cc1	Lmaj promast 57
CCn1cc(C(=O)NCc2ccccc2)c(=O)c2cc(F)c(N3CCN(C(=O)c4ccco4)CC3)cc21	Lmaj promast 95.4 (no result: S1P3 antag)
O=S(=O)(NCc1cc(-c2ccccc2Cl)no1)c1ccccc1	Lmaj promast 79 (no result: S1P3 antag)
O=C(CSc1nc2ccccc2[nH]1)c1ccc(Cl)s1	Lmaj promast 80.4 (no result: S1P3 antag)
CC(C)(C)NC(=O)CN(Cc1ccc2c(c1)OCO2)C(=O)CNC(=O)c1cccs1	none
Cc1ccc(NC(=S)N2CCCN(Cc3ccc(F)cc3)C2)c(C)c1	Lmaj promast 89
CCN(CC)C(=O)CC(c1cc(OC)c(OC)c(OC)c1)c1c(OC)cc(OC)c2c(-c3ccccc3)cc(=O)oc12 (stereo unspecified)	none (no result: S1P4 ag, S1P4 antagonist, Lmaj promast, S1P3 antag)
Cn1c(=O)c2c(nc(NCCNC(=O)c3ccco3)n2Cc2ccc(Cl)cc2Cl)n(C)c1=O	none
CN=c1scc(-c2ccco2)n1/N=C/c1ccc(O)c(O)c1	none
CCOc1ccc(CNC2CCCc3ccccc32)cc1 (stereo unspecified)	Lmaj promast 69.7
CSc1ccc(C(=S)N2CCN(CCO)CC2)cc1	Lmaj promast 75
COc1ccc(C2=Nn3c(nnc3-c3ccccn3)SC2)cc1OC	none (no result: S1P3 antag)
CCNc1nc(NC(C)C)nc(N(C#N)CCOc2ccc(Cl)cc2Cl)n1	Lmaj promast 96.8
CC(O)CNCCCOc1cccc(Oc2ccccc2)c1 (stereo unspecified)	Lmaj promast 99
CCCOc1ccc(C(=O)CCN2CCN(C(=O)OCC)CC2)cc1	Lmaj promast 96
CCN(C(=O)CSc1nnc(-c2ccccc2)n1C)C1CCS(=O)(=O)C1 (stereo unspecified)	none
C/C(=N\NC(=O)c1ccc(Cn2cc([N+](=O)[O-])cn2)o1)c1cccc(NC(=O)C(C)C)c1	none
Cc1cc(NS(=O)(=O)c2ccc(NC(=O)c3cc(-c4ccccc4Cl)nc4ccccc34)cc2)no1	Lmaj promast 60
COc1cc(NC(=O)CSc2nnc3c(n2)[nH]c2ccc(S(=O)(=O)NC(C)C)cc23)cc(OC)c1OC	none
CCN1/C(=C/c2ccc3cccc(C)c3[n+]2CC)Sc2ccccc21	Lmaj promast 100.6 (no result: S1P3 antag)
O=C1Nc2ccccc2C12OCC1(CO2)COC2(OC1)C(=O)Nc1ccccc12 (stereo unspecified)	Lmaj promast 91 (no result: S1P3 antag)
COC(=O)c1oc2ccccc2c1NC(=O)/C=C/C(=O)O	none
COc1ccc(C2/C=C\CN(Cc3ccco3)CC(=O)N2Cc2ccc(F)cc2)cc1 (stereo unspecified)	none (no result: S1P4 ag, S1P4 antagonist, Lmaj promast, S1P3 antag)
COc1ccc(N2CCN(C(c3cccc(OC)c3OC)c3nnnn3C3CCCC3)CC2)cc1 (stereo unspecified)	Lmaj promast 72
CN(C)S(=O)(=O)c1cc(NC(=O)CN2CCNC(=O)C2)ccc1Cl	Lmaj promast 60
O=C(Oc1ccc(Cl)c2cccnc12)c1ccco1	Lmaj promast 99 (no result: S1P3 antag)
CC(C)Cn1c(-c2ccco2)csc1=Nc1cccnc1	Lmaj promast 58.3 (no result: S1P3 antag)
COc1cc(-c2nnc(SCC(=O)c3ccccc3)o2)cc(OC)c1OC	none
CN(C)c1cccc(C(=O)OCC(=O)NCC2CCCO2)c1 (stereo unspecified)	none
CCC(=O)N1CCN(c2ccc(NC(=O)c3cc4ccccc4o3)cc2Cl)CC1	none
N#Cc1cn(-c2ccccc2)nc1-c1ccc2c(c1)OCCO2	none
Cc1cc(C)c2c(N)c(C(=O)Nc3ncc(C)s3)sc2n1	Lmaj promast 67.9 (no result: S1P3 antag)
C=CCNCCCCOc1cccc(Br)c1	Lmaj promast 96
COC(=O)/C(=C\c1ccc2c(c1)c1ccccc1n2C)NC(=O)c1ccccc1	Lmaj promast 63
CC[n+]1ccccc1/C=C/c1ccc(N(C)C)cc1	Lmaj promast 96
CCN1CCN(C(=S)c2ccc(-c3ccccc3)cc2)CC1	Lmaj promast 80
COc1cc(OC)c(C2C(C#N)=C(C)NC(C)=C2C#N)c(C(=O)O)c1	none (no result: Lmaj promast)
CCOc1cccc(-c2nnc3n2N=C(c2cc(OC)ccc2OC)CS3)c1	Lmaj promast 66 (no result: S1P3 antag)
Cc1ccc([N+](=O)[O-])cc1-c1ccc(/C=C(\C#N)c2[nH]nc(N)c2C#N)o1	Lmaj promast 75
COc1ccc(C(=O)N2CCN(c3nc4cc(C)ccc4cc3C#N)CC2)c(OC)c1	Lmaj promast 63
c1csc(-c2noc(CN3CCOCC3)n2)c1	none (no result: Lmaj promast)
CC1(C)COC2(OC1)C(=O)Nc1ccccc12	none
O=C(O)CCN1C(=O)S/C(=C\c2cccnc2)C1=O	none (no result: Lmaj promast)
CCCCCCCCNc1ncnc2ccccc12	Lmaj promast 77 (no result: S1P3 antag)
COc1cc(C(=O)NC(C(=O)Nc2cccc(C(C)=O)c2)C(C)C)cc(OC)c1OC (stereo unspecified)	none
O=C(OCC(=O)c1c[nH]c2ccccc12)c1cc(Br)ccc1O	none
O=C(O)C1C2CCC(O2)C1C(=O)NCc1ccc(Cl)cc1 (stereo unspecified)	none
CNC(=O)NC(=O)C(C)OC(=O)c1c2c(nc3ccccc13)/C(=C/c1cccs1)CC2 (stereo unspecified)	none
COc1ccc(C2=Nn3c(nnc3-c3ccc(OC)cc3)SC2)cc1	Lmaj promast 61
O=C(Nc1ccc(Cl)c(Cl)c1)Nc1nnc(CC2=CCCCC2)s1	none
Cc1cc(C)n(-c2nc(Nc3ccccc3C)nc(-n3nc(C)cc3C)n2)n1	none (no result: S1P3 antag)
Cc1oc(-c2cccc(Cl)c2)nc1CN1CCCC(C(=O)NCCCN2CCOCC2)C1 (stereo unspecified)	Lmaj promast 100.5
CN(C)c1ccc(N/C(N)=N/c2nc(C(F)(F)F)cc(C(F)(F)F)n2)cc1	none
CCOc1ccc(CC(=O)N2N=C(C)CC2(O)C(F)(F)F)cc1 (stereo unspecified)	none
O=C(NCN1C(=O)C2C3C=CC(C3)C2C1=O)Nc1nccs1 (stereo unspecified)	none
CC(C)(C)c1ccccc1NC(=S)NC1CCCCC1	none
CCOC(=O)N1CCN(CC(=O)Nc2ccc(OC)cc2)CC1	none (no result: S1P3 antag)
CCOC(=O)Cn1nc(C)c(NC(=O)COc2ccc(C)c(C)c2)c1C	none (no result: MDM2 E3 inh, Lmaj promast)
CCOc1ccc(NC(=O)CCCN2C(=S)NC(C)(C)CC2C)cc1 (stereo unspecified)	Lmaj promast 59
CC(=O)Nc1ccc(Oc2cc(NC(C)=O)cc([N+](=O)[O-])c2)cc1	none
COc1ccc(/C=C/C(=O)NC(=S)NNC(=O)c2cccnc2)cc1	Lmaj promast 92.7
Cc1cc(Br)cnc1NC(=S)Nc1ccc(F)cc1F	none
Cc1[nH]n(C(N)=S)c(=O)c1N=Nc1cc(-c2ccc(Br)cc2)[nH]n1	Lmaj promast 57
C=CCN(CC=C)S(=O)(=O)c1ccc2nc(NC(=O)C3CCCO3)sc2c1 (stereo unspecified)	Lmaj promast 68
CCn1c(=O)c(C(=O)NNS(=O)(=O)c2ccc(C)cc2)c(O)c2ccccc21	Lmaj promast 59
Cc1cc(Cl)ccc1NC(=O)CSc1nnc(Cc2cccs2)n1Cc1ccco1	Lmaj promast 86.5
COc1cccc(/C=C(/C(=O)OCC(N)=O)c2ccccc2)c1	none

Assay outcomes from PubChem.
